Screening results (PubChem BioAssay)
JNK3 inh: JNK3 kinase activity inhibitors, primary screen, biochemical, human, purified enzyme; Mitogen-activated protein kinase 10 (Homo sapiens), P53779; HTS; inhibition, % at 8 µM; 60,000 tested, 0.61% active; in the data active means inhibition above about 17%;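 further: 0% = DMSO and 100% = reference inhibitor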
Target sequence (P53779 whole entry, looked up): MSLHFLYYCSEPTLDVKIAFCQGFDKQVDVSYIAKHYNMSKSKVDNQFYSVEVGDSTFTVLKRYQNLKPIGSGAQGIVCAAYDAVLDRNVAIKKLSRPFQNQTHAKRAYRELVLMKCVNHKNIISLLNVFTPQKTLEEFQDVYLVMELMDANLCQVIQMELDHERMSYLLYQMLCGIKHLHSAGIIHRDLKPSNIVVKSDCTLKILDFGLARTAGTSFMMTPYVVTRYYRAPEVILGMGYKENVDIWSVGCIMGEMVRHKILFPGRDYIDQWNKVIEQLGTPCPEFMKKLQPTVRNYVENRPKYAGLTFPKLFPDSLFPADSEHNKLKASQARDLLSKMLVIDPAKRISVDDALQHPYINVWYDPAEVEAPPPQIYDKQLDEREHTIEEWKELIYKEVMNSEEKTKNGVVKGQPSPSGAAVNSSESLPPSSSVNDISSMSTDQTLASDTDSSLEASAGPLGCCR
WNV protease inh: inhibitors of WNV NS2B-NS3 protease, primary screen, biochemical, fluorogenic substrate; Genome polyprotein (West Nile virus), P06935; 65,000 tested, 0.18% active; z-score (concentration not given with the values); fluorogenic substrate Ex360/Em465; stronger effect = lower value; in the data active means z-score below about -3
RORA act: activators of orphan receptor RORA, primary screen, cell-based, luminescence. 65,000 tested, 1.5% active. Nuclear receptor ROR-alpha (Homo sapiens), P35398. CHO-K1 Gal4-RORA LBD luciferase reporter; percent increase over mock-subtracted basal signal. activation, % at 10 µM;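 active means activation above the mean of all tested compounds plus 3 SD, cut at about 49% in these data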;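 further: 0% = DMSO-treated RORA cells and 100% = added signal equal to DMSO minus mock-transfected cells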
SF1 activator: activators of human SF-1, primary screen, cell-based, CHO-K1, Gal4-SF-1 LBD, luciferase luminescence; 65,000 tested, 1.9% active; activation, % at 10 µM; Steroidogenic factor 1 (Homo sapiens), Q13285; CHO-K1 Gal4-SF-1 LBD luciferase reporter; % increase over DMSO SF-1-specific signal;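 active means activation above the mean activation of all tested compounds plus 3 SD, cut at about 50% in these data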
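Assay system: CHO-K1 cells co-transfected with Gal4 DBD–human SF-1 LBD, 5xGal4 luciferase reporter; doses: 10 µM only; incubation: 20 h compound exposure at 37 °C after 1 h cell settling; signal: luciferase light emission; evaluation: percent activation versus DMSO; repeats: one test per compound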
ROCK2 inh: inhibitors of human ROCK2 kinase, primary screen, biochemical, high-throughput, luminescence | purified ROCK2, Kinase-Glo ATP depletion luminescence | 60,000 tested, 0.35% active | Rho-associated protein kinase 2 (Homo sapiens), O75116 | inhibition, % at 6 µM;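 active means inhibition above the screen-wide mean inhibition plus 3 SD, cut at about 18% in these data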;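 further: plate controls were DMSO wells for no effect and Y-27632 control wells after no-enzyme background subtraction for full effect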
PKA inh: inhibitors of human PKA kinase activity, primary screen, biochemical, ATP-depletion luminescence, Kemptide substrate; cAMP-dependent protein kinase catalytic subunit alpha (Homo sapiens), P17612; PKA Kemptide phosphorylation, Kinase-Glo ATP luminescence; inhibition, % at 6 µM; 65,000 tested, 0.1% active;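 active means inhibition above the screen-wide mean inhibition plus 3 SD, cut at about 21% in these data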
Active calls of the source: *; . = no result shown. Only some compounds are listed: those with a hit (about 3.4% of all), similar ones and a draw of the others.

SMILES | JNK3 inh | WNV protease inh | RORA act | SF1 activator | ROCK2 inh | PKA inh
COc1ccccc1C(=O)Nc1ccc2oc(-c3ccc(F)cc3)nc2c1 | -1.2 | 1.39 | 64.7* | 42.4 | -4.0 | -6.1
Cc1ccc2nc(Nc3ccc4[nH]c(=O)[nH]c4c3)c(-n3nc(C)cc3C)nc2c1 | -0.5 | -1.38 | 58.8* | 4.7 | 11.8 | 6.8
COC(=O)C(Cc1cnc[nH]1)NC(=O)C1CCC(=O)N1 (stereo not given) | -1.0 | -0.22 | 2.0 | -0.3 | 12.4 | 11.0
CCN(CCCNC(=O)c1cn(CC)c2ccc(S(=O)(=O)N(C)C)cc2c1=O)c1cccc(C)c1 | 11.1 | -0.17 | 62.5* | 9.7 | -0.2 | 0.5
COC(=O)c1cc(NCc2ccc3c(c2)OCO3)ccc1N1CCOCC1 | -6.0 | 0.9 | -8.1 | -12.3 | -2.4 | -6.7
c1ccc(NC2=Nc3ccccc3CS2)cc1 | 0.4 | 0.63 | 89.4* | 24.1 | 5.3 | 12.5
O=C(Nc1ccccc1)Nc1cccc2cccnc12 | 5.2 | -0.18 | 86.2* | 46.8 | -0.1 | -10.4
Nc1nnc(-c2ccncc2)s1 | -9.1 | 0.36 | -0.7 | 2.6 | 5.1 | 1.4
CC(=O)Nc1cc2nn(-c3ccccc3)nc2cc1Cl | . | 1.15 | 13.3 | 10.7 | . | 3.2
O=C1c2ccccc2C(=O)N1Cc1nc2ccccc2c(=O)n1Cc1ccco1 | -3.6 | 0.44 | -15.4 | -11.2 | 3.4 | 8.0
CN1C(=O)c2cccc(NC(=O)Cc3ccccc3)c2C1=O | 7.0 | 0.8 | 2.1 | 19.0 | 2.4 | 5.6
CSc1ncccc1C(=O)OCc1ccccc1F | 0.2 | 0.04 | 88.6* | 29.2 | 2.4 | 6.7
Cc1c(-c2nc(N)nc(Nc3ccccc3F)n2)oc2ccccc12 | 10.1 | -0.17 | 107.8* | 72.8* | 3.1 | 7.0
CC(=O)c1ccc(-c2nc3ccccc3n2C)o1 | 3.1 | 8.27 | 27.9 | 24.6 | -25.8 | 1.1
COc1cc(C)nc(N(C)S(=O)(=O)c2ccccc2Cl)n1 | 1.6 | 0.55 | -9.9 | 5.8 | -0.3 | 6.2
Cc1ccc(S(=O)(=O)n2nc(OC(=O)c3c(-c4ccccc4Cl)noc3C)cc2N)cc1 | 0.2 | -1.02 | 2.4 | -9.4 | -2.8 | -5.7
Cn1c(-c2ccc(Br)o2)nc2cc(Br)ccc21 | -7.0 | 0.18 | 39.3 | 89.2* | -2.0 | -4.6
COCCN(CCOC)c1ncnc2c1cnn2-c1ccc(Cl)cc1 | . | 0.62 | 55.0* | 32.7 | . | 9.2
c1ccc(N2CCN(c3ccccc3)C2c2cccs2)cc1 | 1.7 | 1.98 | 58.4* | 23.5 | -1.0 | -2.0
COc1ccc(NCc2ccc(OC)c(OC)c2)cc1 | -9.3 | 0.63 | -11.7 | 26.0 | -3.2 | -5.8
Cc1c(C(=O)N2CCCCC2)sc(N)c1C#N | -0.9 | 0.2 | -16.3 | -7.8 | 25.5* | -2.0
CN(c1ccc(C(=O)Nc2nccs2)cc1)S(=O)(=O)c1ccccc1 | 27.9* | 0.99 | 40.2 | 14.9 | 4.0 | 9.7
CC(SCC(=O)Nc1ccc(S(=O)(=O)N2CCCCC2)cc1)C(=O)O (stereo not given) | -2.5 | 0.66 | 3.6 | -19.9 | 1.1 | 0.0
COc1ccc(S(=O)(=O)n2nc(OC(=O)c3ccccc3Br)cc2N)cc1 | 1.9 | -4.23* | -5.1 | -11.5 | 5.6 | 5.5
Cn1nnc2cc(C(=O)N3CCCCCC3)ccc21 | . | -0.57 | -3.2 | 8.4 | . | 4.3
SMILES | JNK3 inh | WNV protease inh | RORA act | SF1 activator | ROCK2 inh | PKA inh
COc1cc(C(=O)Nc2ccc3c(c2)OCCO3)ccc1OC(C)C | -2.2 | -0.75 | 45.4 | 54.3* | 2.8 | 2.4
CCOC(=O)CNC(=O)c1ccc2c(c1)OCCO2 | -0.1 | 0.65 | 33.4 | 52.6* | 2.9 | 10.5
Cc1nn(Cc2ccccc2)c(C)c1NC(=O)CSc1nnc(-c2cc(Cl)ccc2O)n1C | 7.3 | 0.57 | 12.0 | 2.2 | 1.6 | 9.7
COC(=O)C1C(=O)c2c([nH]c(C(=O)OC3CCCC3)c2C)CC1C (stereo not given) | . | -0.24 | 49.4* | 56.0* | . | 9.1
OC1(c2cccc(C(F)(F)F)c2)CCN(c2ncnc3c2[nH]c2ccccc23)CC1 | -6.9 | 0.22 | -23.9 | -22.3 | 6.5 | 7.4
COc1ccc2c(c1OC)C(=O)N(c1nccs1)C2 | -3.5 | -0.89 | 19.2 | 75.2* | 2.7 | 11.3
Cc1cccnc1Nc1nc(-c2ccc(O)cc2O)cs1 | 7.1 | -0.03 | -9.7 | 51.4* | 4.2 | 9.9
O=C(NCCc1ccccc1)c1cnc2sccn2c1=O | -2.6 | 1.88 | 83.6* | 38.4 | 1.1 | 0.5
Clc1ccccc1Cn1nnc(-c2cccs2)n1 | -5.3 | -0.42 | 43.2 | 50.8* | 2.6 | 0.4
CCN(CC)CCCNC(=O)c1cn(CCOC)c(=O)c2c1c1ccccc1n2C | 0.8 | 0.37 | -9.3 | -2.7 | 5.8 | 11.7
Cc1nn(C(C)(C)C)c(OC(=O)c2cccs2)c1S(=O)(=O)c1ccccc1 | 10.7 | 0.18 | -22.7 | -5.6 | 2.5 | 2.8
O=C(NCc1cccs1)c1ccc(Cl)s1 | 11.9 | -1.12 | -3.5 | 8.7 | 7.3 | 6.4
COCCCNc1oc(-c2ccccc2F)nc1C#N | -8.5 | 1.42 | 38.9 | 57.4* | 5.5 | 3.1
FC(F)(F)c1ccc(-n2ccnc2)nc1 | -0.4 | 0.53 | -5.7 | -4.4 | 0.6 | -0.1
CCCCOc1ccc(-c2nnc(-c3ccncc3)o2)cc1 | -1.1 | 0.38 | 58.7* | 39.4 | 1.9 | 1.2
COc1ccc2c(c1)CCc1c(C(=O)NC3CCCCC3)noc1-2 | -0.8 | 1.07 | 33.9 | 54.1* | -0.7 | -7.1
O=C1CCCC(O)=C1C=Nc1ccc(O)cc1 | 6.2 | 0.31 | -3.7 | 55.8* | -0.3 | 3.6
Cc1cc(O)ccc1Nc1nc(-c2sc(N)nc2C)cs1 | -1.2 | 0.02 | 7.1 | 17.9 | 7.2 | 8.6
O=C(CSc1ncc(-c2ccc(F)cc2)[nH]1)N1CCCCC1 | -4.6 | -0.63 | 24.1 | 30.4 | -0.5 | -2.5
O=C(Nc1ccc2nn(-c3ccccc3)nc2c1)c1cccnc1 | -0.2 | -0.83 | 45.9 | 60.6* | 0.1 | -1.1
CC(=O)N1C(=O)C(=C2C=C(C)OC(C)=C2)c2ccccc21 | 1.9 | 2.43 | 1.9 | -8.8 | 3.3 | 7.7
CN1CCc2c(sc3c2C(=O)NC(c2cccc(OC(=O)c4cccs4)c2)N3)C1 (stereo not given) | 3.6 | -0.49 | 62.3* | 57.9* | -2.2 | -8.0
O=C(Nc1ccc(Nc2ccccc2)cc1)c1ccco1 | -11.2 | 0.89 | 60.3* | 87.0* | 3.0 | 0.4
